# Bioassay records as filed in PubChem BioAssay.
# Exocytosis inh: lytic granule exocytosis inhibition; TALL-104 LAMP-1 surface exposure, flow cytometry; cells stimulated with thapsigargin and PMA; inhibition, % at 10 µM; 0.66% of 360,000 active; AID 651702;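 active = inhibition above about 55%, limit read from the data; inconclusive = no clear call, values can overlap the other calls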
# H9c2 protect: myocardial damage modulation in H9c2 cells | H9c2 cardiomyocytes, H2O2 injury protection, ATPLite, 2 h | protection from H2O2 cell death, % at 20 µM | 0.63% of 360,000 active | AID 588492;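 active = compounds giving at least 50% protection of heart cells from peroxide-induced death in the single-dose screen, raw or plate-pattern-corrected value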;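 also: 0% = DMSO wells with peroxide and 100% = DMSO wells without peroxide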
# HNF4A DNA FP: change in binding of human HNF4 alpha to DNA | HNF4a-FITC DNA binding, fluorescence polarization, 1 h | 0.3% of 360,000 active | activity change, % at 10 µM | P41235; in the data active = activity change above about 30%, passing the limit was not always enough
# Target sequence (P41235 whole entry, looked up): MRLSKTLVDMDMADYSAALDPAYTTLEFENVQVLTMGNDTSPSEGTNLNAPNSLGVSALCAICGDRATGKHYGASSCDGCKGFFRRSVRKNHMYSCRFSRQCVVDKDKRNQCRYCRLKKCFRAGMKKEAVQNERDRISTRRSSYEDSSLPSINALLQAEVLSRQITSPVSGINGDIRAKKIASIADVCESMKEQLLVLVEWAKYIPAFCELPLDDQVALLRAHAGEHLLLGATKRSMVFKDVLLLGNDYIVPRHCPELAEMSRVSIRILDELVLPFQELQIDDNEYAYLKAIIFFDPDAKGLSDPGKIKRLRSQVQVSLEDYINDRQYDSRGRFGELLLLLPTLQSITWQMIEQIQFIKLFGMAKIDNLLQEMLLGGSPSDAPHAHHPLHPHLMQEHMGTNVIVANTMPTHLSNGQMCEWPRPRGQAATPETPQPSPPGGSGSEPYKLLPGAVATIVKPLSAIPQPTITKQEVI
# Pemphigus Ab inh: inhibitors of pemphigus antibody binding to human desmoglein-3 | 0.48% of 310,000 active | P32926 | AID 588358 | binding (percent of control), % at 10 µM | DSG3-coupled beads, scFv-anti-DSG3-GFP binding, flow cytometry; stronger effect = lower value;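 active = binding more than 3 SD below its plate's average and above zero; inconclusive = below that plate limit but binding exactly zero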;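 also: hits lower antibody fragment binding to DSG3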
# Myeloid diff MLP: promotes myeloid progenitor differentiation | ER-HoxA9 myeloid progenitors, lysozyme-GFP differentiation, flow cytometry | calls only at 10 µM | 1% of 360,000 active | AID 624256;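 active = normalized GFP-positive differentiation at or above the plate's own cutoff, the solvent-only control mean plus 3 SD; inconclusive = no clear call, values can overlap the other calls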;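 also: cells exposed to compound for four days before flow analysis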
# SENP1 FRET inh: SENP1 (human) catalytic domain inhibition | recombinant SENP1 catalytic domain, CyPet-SUMO1-YPet FRET cleavage | Q9P0U3 | inhibition, % at 10 µM | 0.21% of 360,000 active | AID 624204;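 active = inhibition at least 30% at 10 µM, raw YFP signal under a set limit, fluorescence ratio 0.5 to 1.5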;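 also: 0% = enzyme with DMSO and 100% = no enzyme wells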
#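 Assay system: hSENP1 catalytic domain, recombinant. Amount: SENP1 enzyme, 20 pM final. Schedule: 50 min reaction, RT, dark. Technique: FRET, CFP and YFP emission. Control set: no-enzyme wells low, DMSO-plus-enzyme wells high control.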
# * hit, by the source's call; i = inactive; ? = inconclusive; nt = no result given; + = active, no number. This is a sample that favours compounds with a hit; in the whole collection about 3% have one here.
SMILES,Exocytosis inh,H9c2 protect,HNF4A DNA FP,Pemphigus Ab inh,Myeloid diff MLP,SENP1 FRET inh
O=C1c2cccc(NCCCNCCO)c2C(=O)c2cccc(NCCCNCCO)c21,33,-14,42,79,i,0
CC(=O)c1cccc(NC(=O)CN(C)S(=O)(=O)c2cccc3nsnc23)c1,-2,-4,0,102,?,3
CSc1nc(Cc2ccccc2)cc(=O)[nH]1,-2,1,2,61*,i,3
CCn1c2ccccc2c2cc(NC(=O)COC(=O)c3ccc(NC(=O)CC#N)cc3)ccc21,-1,-3,-9,69*,i,-7
N#Cc1ccc(-c2cccs2)nc1SCc1cccnc1,7,0,1,99,?,-71
Cc1nc2c(c(=O)n1CCC1=CCCCC1)c1nc3ccccc3nc1n2/N=C/c1ccccc1,1,109*,8,nt,i,-37
CCOC(=O)N1CCC(N2C(=O)c3ccccc3C2Nc2cc(OC)c(OC)c(OC)c2)CC1 (centres undefined),0,117*,0,97,i,-3
CC(=O)c1cc(NC(=O)c2cccc(C(F)(F)F)c2)c(=O)oc1/C=C/N(C)C,3,3,129,121,i,-20
Cc1ccc2c(CN(C)Cc3ccccc3)cc(=O)oc2c1C,-18,-13,-2,64*,i,-2
CCCCCCCCCCCCCCCC(O)C(N)CO (centres undefined),40,-3,47*,nt,i,0
O=C(O)c1cccc(-n2c(/C=C/c3ccccc3)nc3ccccc3c2=O)c1,-7,4,-2,104,i,3
COc1ccc(-c2csc3ncnc(N4CCN(c5ccc(OC)cc5)CC4)c23)cc1,10,21,4,103,i,-3
Cc1cc2cc(C(c3nnnn3C(C)(C)C)N(Cc3ccco3)CC3CCCO3)c(=O)[nH]c2cc1C (centres undefined),-5,5,43*,99,i,-13
CC(C)CC(C(=O)NC1CCCCC1)N(Cc1cccs1)C(=O)c1snc(C(N)=O)c1N (centres undefined),13,51*,1,110,i,-5
CC(=O)c1ccc(NC(=S)NCC(c2ccco2)N2CCCC2)cc1 (centres undefined),-4,-1,0,162,+,-1
CCOc1ccc(N(CC)C(=O)c2cn(CC)c(=O)c3cc(OC)c(OC)cc23)cc1,0,6,1,92,i,1
CC(O)(c1ccccc1)c1ccc2ccccc2n1 (centres undefined),-2,1,1,90,i,4
CCOC(=O)[C@@H]1[C@H]2COc3cc(OC)ccc3[C@H]2N2C(=O)N(c3ccc(C)cc3)C(=O)[C@@]12C,0,16,-4,101,i,-1
O=C(NCCc1c[nH]c2ccccc12)C(=O)NCC(c1ccco1)N1CCN(c2ccccc2F)CC1 (centres undefined),-8,63*,2,114,i,1
Cn1ccnc1SCC(=O)c1cccc(C(F)(F)F)c1,-7,2,12,92,i,0
O=C(O)C(c1ccccc1)N1C(=O)/C(=C\c2ccc(-c3ccccc3Cl)o2)SC1=S (centres undefined),-16,-10,62,106,i,-26
CC(C)C[C@@H](CNCC(=O)[C@H](CC(C)C)NC(=O)c1[nH]cnc1C(=O)N[C@H](CN)CC(C)C)NC(=O)c1nc[nH]c1C(=O)N[C@@H](CC(=O)O)C(=O)O,-1,-1,0,98,i,-3
Cc1ccc(NC(=O)c2cccc(NC3=NC4CS(=O)(=O)CC4S3)c2)cc1 (centres undefined),-2,-2,-3,96,i,-4
CCc1ccc(NC(=O)COC(=O)c2nc3nc(C)cc(C)n3n2)cc1,-1,-5,1,98,i,-1
CCOc1cc(Br)c(Br)c(C=Nc2ccc(NC(C)=O)cc2)c1O,5,94*,-25,87,i,41*
SMILES,Exocytosis inh,H9c2 protect,HNF4A DNA FP,Pemphigus Ab inh,Myeloid diff MLP,SENP1 FRET inh
O=C(CCc1nc2ccccc2c(=O)[nH]1)Nc1cc(Cl)ccc1N1CCCC1,28,38,7,103,i,-1
Cc1ccc(NC(=O)c2ccc([N+](=O)[O-])o2)c(C)c1,5,-22,0,99,+,0
O=C(O)c1cc(-c2cccnc2)nc2ccc(Br)cc12,-1,0,1,106,+,1
C(=N\NC1=Nc2cccc3cccc1c23)/c1cccnc1,1,-1,40*,104,i,-21
COc1cccc(OCCNC(=O)c2cccc(OC)c2)c1,1,5,-1,101,i,0
CS(=O)(=O)NNC(=O)c1sccc1OCc1ncc(C(F)(F)F)cc1Cl,-9,9,2,122,i,0
O=C1c2cccc3cccc(c23)C(=O)N1CCc1ccccc1,0,0,0,99,i,3
Cc1ccc(CSc2nnc(-c3cccnc3)n2N)cc1,1,2,0,104,i,-3
Cc1cc(NC(c2cccnc2)c2ccc3cccnc3c2O)no1 (centres undefined),-4,57*,-2,100,?,3
CCn1c2ccccc2c2cc(NC(=O)c3coc(=O)c(Br)c3)ccc21,4,8,-46,nt,i,-37
CCOc1cc(/C=C(/C#N)C(=O)Nc2ccc(O)cc2)cc(Br)c1O,6,0,54*,101,?,6
c1ccc(N2CCCCC2)c(Nc2nc3ccccc3n3cnnc23)c1,1,20,-4,101,i,-22
CC(=O)Oc1ccc(N2C(=O)C3C4C=CC(CO)(O4)C3C2=O)cc1 (centres undefined),45,-24,2,nt,i,2
CCOC(=O)C1=C(CC)Nc2ccccc2N=C1NC(=O)c1ccc(S(=O)(=O)N2CCOCC2)cc1,10,22,0,102,i,0
CCOc1cc(CN2CCN(c3ncccn3)CC2)ccc1OC,-5,-1,2,84*,i,1
COc1ccc(CC(=O)NC2CCCCCC2)c(OC)c1,1,13,-1,-48*,i,0
CN(CC(=O)Nc1ccc(F)c(F)c1F)C(=O)CCCc1nc2ccccc2c(=O)[nH]1,3,34,0,101,i,1
COc1ccc(NC(=O)c2cc(-c3cc(F)ccc3OCC3CCCO3)n[nH]2)cc1OC (centres undefined),10,25,1,nt,i,-2
Clc1ccc2c(NCCNC3CCCCC3)ccnc2c1,-4,4,0,94,+,2
CCSc1nnc(NC(=O)CSc2nnc(CNC(=O)c3ccc(OC)cc3)o2)s1,-2,1,1,-2.6*,i,0
O=C1NC(=S)NC1=Cc1ccco1,38,-3,-5,78*,i,1
O=C1NC[C@@H](CCCCN2C[C@H](Cc3ccc(O)cc3)N(CCc3ccccc3)C(=O)C2=O)N(Cc2ccccc2)C1=O,10,nt,-2,nt,i,2
